Tested on: tumor biopsies from stage IV NB patients
Test: phage overlay binding assay on tumor biopsies from NB patients
Conditions: human NB sections, compared with Mallory Trichrome histology
Procedure, shortened: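 Frozen sections (5 μm) from stage IV NB patient tumors in OCT, fixed 10 min at room temperature in 4% paraformaldehyde/PBS, washed twice in PBS, and blocked with serum-free protein block. Sections overlaid 1 h at 4°C with 10⁸ T.U./μl of each phage clone; insertless Fd-Tet phage as negative control. Bound phage detected with anti-bacteriophage antibody plus HRP polymer, then hematoxylin counterstain.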

Row | Substance | tumor component preferentially bound
1 | ALAAHKL [Phage #10] | preferentially bind to non-epithelial tumor components
2 | HSYWLSR [Phage #5] | preferentially bind to non-epithelial tumor components
3 | KSFFLSH [Phage #14] | widely recognizes the whole NB masses
4 | WSWPREL [Phage #8] | preferentially bind to non-epithelial tumor components
5 | YEGLISR [Phage #1] | preferentially bind to non-epithelial tumor components
